Measurements taken from ChEMBL document CHEMBL1795205, “The new 5- or 6-azapyrimidine and cyanuric acid derivatives of l-ascorbic acid bearing the free C-5 hydroxy or C-4 amino group at the ethylenic spacer: CD-spectral absolute configuration determination and biological activity evaluations” (Eur J Med Chem, 2011).
Active and inactive are the calls of the source. No cut-off for these calls is given here.

What was measured:
HeLa [1] = test: Induction of apoptosis in human HeLa cells at 1 to 5 uM after 24 to 48 hrs by annexin V/PI staining; type: functional, cell-based
Procedure, shortened: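 Cells were seeded on slides, incubated 24 h, then exposed to compound for 24 and 48 h. They were washed with PBS and binding buffer, incubated with annexin-V for 10 min, washed with binding buffer, and stained with PI.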

HeLa [2] = test: Induction of cell cycle arrest in human HeLa cells assessed as accumulation at G2/M phase at 1 uM after 48 hrs by flow cytometry relative to control; type: functional
Procedure, shortened: (§1)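 Cells were seeded at 3×10⁵ per well in 6-well plates and treated after overnight incubation for 24 and 48 h. They were trypsinized, washed three times in PBS, fixed in cold ethanol and stored at −20 °C. Pellets were washed twice in PBS and treated with RNase A at 37 °C for 15 min, then stained with PI for 30 min in the dark. DNA content was measured by flow cytometry.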

MIA PaCa-2 [3] = test: Induction of cell cycle arrest in human MIAPaCa2 cells assessed as accumulation at G1 phase at 5 uM after 24 hrs by flow cytometry (reference value: 55.4 +/- 0.01%); type: functional
MIA PaCa-2 [4] = test: Cytostatic activity against human MIAPaCa2 cells assessed as inhibition of cell proliferation after 72 hrs by MTT assay; type: functional, cell-based; settings: MIA PaCa-2, 72 h
Procedure, shortened: (§2)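 Monolayer cells grown in DMEM with 10% FBS were seeded on day 0 at 3000–6000 cells/well, set by each line's doubling time. Agents were added the next step in five 10-fold dilutions (0.01–100) for 72 h, with DMSO ≤0.1% and a solvent control. MTT absorbance was converted to percentage growth versus untreated wells on the same plate. Where all PGs exceeded 50, the top concentration was reported as ">". ANOVA/Tukey, p<0.05.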

SW-620 [5] = test: Induction of cell cycle arrest in human SW620 cells assessed as accumulation at S phase at 1 uM after 24 hrs by flow cytometry (reference value: 37.7 +/- 0.01%); type: functional
SW-620 [6] = test: Cytostatic activity against human SW620 cells assessed as inhibition of cell proliferation after 72 hrs by MTT assay; type: functional, cell-based; settings: SW-620, 72 h; procedure, shortened: as §2
MIA PaCa-2 [7] = test: Induction of cell cycle arrest in human MIAPaCa2 cells assessed as accumulation at subG1 phase at 1 uM after 24 hrs by flow cytometry (reference value: 0.32 +/- 0.009%); type: functional
MCF7 = test: Cytostatic activity against human MCF7 cells assessed as inhibition of cell proliferation after 72 hrs by MTT assay; type: functional, cell-based; settings: MCF7, 72 h; procedure, shortened: as §2
SW-620 [8] = test: Induction of cell cycle arrest in human SW620 cells assessed as accumulation at subG1 phase at 5 uM after 48 hrs by flow cytometry (reference value: 0.18 +/- 0.036%); type: functional
HepG2 = test: Cytostatic activity against human HepG2 cells assessed as inhibition of cell proliferation after 72 hrs by MTT assay; type: functional, cell-based; settings: HepG2, 72 h; procedure, shortened: as §2
HeLa [9] = test: Cytostatic activity against human HeLa cells assessed as inhibition of cell proliferation after 72 hrs by MTT assay; type: functional, cell-based; procedure, shortened: as §2
SW-620 [10] = test: Induction of cell cycle arrest in human SW620 cells assessed as accumulation at G1 phase at 1 uM after 24 hrs by flow cytometry (reference value: 51.6 +/- 0.07%); type: functional
MIA PaCa-2 [11] = test: Induction of cell cycle arrest in human MIAPaCa2 cells assessed as accumulation at S phase at 5 uM after 24 hrs by flow cytometry (reference value: 34.3 +/- 0.07%); type: functional
MIA PaCa-2 [12] = test: Induction of cell cycle arrest in human MIAPaCa2 cells assessed as accumulation at subG1 phase at 5 uM after 48 hrs by flow cytometry (reference value: 0.20 +/- 0.06%); type: functional
SW-620 [13] = test: Induction of cell cycle arrest in human SW620 cells assessed as accumulation at G1 phase at 5 uM after 48 hrs by flow cytometry (reference value: 46.6 +/- 4.88%); type: functional
SW-620 [14] = test: Induction of cell cycle arrest in human SW620 cells assessed as accumulation at subG1 phase at 1 uM after 24 hrs by flow cytometry (reference value: 0.37 +/- 0.36%); type: functional
SW-620 [15] = test: Induction of cell cycle arrest in human SW620 cells assessed as accumulation at S phase at 5 uM after 48 hrs by flow cytometry (reference value: 41.7 +/- 2.47%); type: functional
SW-620 [16] = test: Induction of cell cycle arrest in human SW620 cells assessed as accumulation at S phase at 5 uM after 24 hrs by flow cytometry (reference value: 37.7 +/- 0.01%); type: functional
MIA PaCa-2 [17] = test: Induction of cell cycle arrest in human MIAPaCa2 cells assessed as accumulation at subG1 phase at 1 uM after 48 hrs by flow cytometry (reference value: 0.20 +/- 0.06%); type: functional
HeLa [18] = test: Induction of cell cycle arrest in human HeLa cells assessed as accumulation at G1 phase at 5 uM after 48 hrs by flow cytometry relative to control; type: functional; procedure, shortened: as §1
HeLa [19] = test: Induction of cell cycle arrest in human HeLa cells assessed as accumulation at subG1 phase at 1 uM after 48 hrs by flow cytometry relative to control; type: functional; procedure, shortened: as §1
HeLa [20] = test: Induction of cell cycle arrest in human HeLa cells assessed as accumulation at G1 phase at 1 uM after 48 hrs by flow cytometry relative to control; type: functional; procedure, shortened: as §1
HeLa [21] = test: Induction of cell cycle arrest in human HeLa cells assessed as accumulation at G2/M phase at 1 uM after 24 hrs by flow cytometry relative to control; type: functional; procedure, shortened: as §1
MIA PaCa-2 [22] = test: Induction of cell cycle arrest in human MIAPaCa2 cells assessed as accumulation at G2/M phase at 1 uM after 48 hrs by flow cytometry (reference value: 9.35 +/- 0.92%); type: functional
HeLa [23] = test: Induction of cell cycle arrest in human HeLa cells assessed as accumulation at subG1 phase at 5 uM after 48 hrs by flow cytometry relative to control; type: functional; procedure, shortened: as §1
SW-620 [24] = test: Induction of cell cycle arrest in human SW620 cells assessed as accumulation at G1 phase at 1 uM after 48 hrs by flow cytometry (reference value: 46.6 +/- 4.88%); type: functional

In the case of `Nc1ncn(C/C=C2\OC(=O)C(OCc3ccccc3)=C2OCc2ccccc2)c(=O)n1`, the Activity (HeLa [1]) is reported as “inactive”, the Activity (HeLa [2]) is reported as 14.4% and the Activity (MIA PaCa-2 [3]) is reported as 35.6%. For the same molecule, the IC50 (MIA PaCa-2 [4]) was 0.92 µM, the Activity (SW-620 [5]) was 50.5% and the IC50 (SW-620 [6]) was 5.62 µM. The Activity (MIA PaCa-2 [7]) was 0.2%, the IC50 (MCF7) was 3.49 µM and the Activity (SW-620 [8]) was 0.21%. The IC50 (HepG2) was 2.72 µM, the IC50 (HeLa [9]) was 5.91 µM and the Activity (SW-620 [10]) was 41.3%. It also gave an Activity (MIA PaCa-2 [11]) of 57.4%, an Activity (MIA PaCa-2 [12]) of 0.31% and an Activity (SW-620 [13]) of 39.1%. The Activity (SW-620 [14]) was 0.56%, the Activity (SW-620 [15]) was 51.8% and the Activity (SW-620 [16]) was 58.3%. It also gave an Activity (MIA PaCa-2 [17]) of 0.18%, an Activity (HeLa [18]) of 23.9% and an Activity (HeLa [19]) of 0.02%. It also gave an Activity (HeLa [20]) of 20.1%, an Activity (HeLa [21]) of 11.9% and an Activity (MIA PaCa-2 [22]) of 12.9%. It also gave an Activity (HeLa [23]) of 0.23% and an Activity (SW-620 [24]) of 23.2%.
